ChEMBL document CHEMBL3352487, “Synthesis, antibacterial activity, and biological evaluation of formyl hydroxyamino derivatives as novel potent peptide deformylase inhibitors against drug-resistant bacteria” (Eur J Med Chem, 2014)
Values after ≈ are worked out from the molar mass of the structure shown.

Key:
hERG (KCNH2) [1] = molecular target: T1, hERG (KCNH2) (Homo sapiens, UniProt Q12809); experiment: Inhibition of human ERG at 1 uM
Staphylococcus aureus [2] = experiment: Antimicrobial activity against Staphylococcus aureus after 24 hrs by broth microdilution method; assay type: functional
How it was run: (§1)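 Broth microdilution following NCCLS M7-A4; ATCC strains and clinical isolates from a provincial hospital.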

Staphylococcus aureus [3] = experiment: Antimicrobial activity against methicillin-susceptible Staphylococcus aureus after 24 hrs by broth microdilution method; assay type: functional; how it was run: as §1
Staphylococcus aureus [4] = experiment: Antimicrobial activity against methicillin-resistant Staphylococcus aureus after 24 hrs by broth microdilution method; assay type: functional
How it was run: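 Broth microdilution following NCCLS M7-A4, using ATCC strains and clinical isolates from a provincial hospital.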

[5] = system: Staphylococcus epidermidis; experiment: Antimicrobial activity against Staphylococcus epidermidis after 24 hrs by broth microdilution method; assay type: functional; how it was run: as §1
Escherichia coli [6] = experiment: Antimicrobial activity against Escherichia coli isolate 1 after 24 hrs by broth microdilution method; assay type: functional; conditions: isolate 1, 24 h; how it was run: as §1
Escherichia coli [7] = experiment: Antimicrobial activity against Escherichia coli isolate 2 after 24 hrs by broth microdilution method; assay type: functional; conditions: isolate 2, 24 h; how it was run: as §1
[8] = Half life in Sprague-Dawley rat at 5 mg/kg, iv; assay type: ADME, organism-based; set-up: dose 5 mg/kg, route intravenous; conditions: in vivo
[9] = Mean residence time (0 to t) in Sprague-Dawley rat at 5 mg/kg, iv; assay type: ADME, organism-based; set-up: dose 5 mg/kg, route intravenous; conditions: in vivo
[10] = AUC (0 to t) in Sprague-Dawley rat at 5 mg/kg, iv; assay type: ADME, organism-based; set-up: dose 5 mg/kg, route intravenous; conditions: plasma
[11] = AUC (0 to infinity) in Sprague-Dawley rat at 5 mg/kg, iv; assay type: ADME, organism-based; set-up: time infinity, dose 5 mg/kg, route intravenous; conditions: plasma
[12] = Clearance in Sprague-Dawley rat at 5 mg/kg, iv; assay type: ADME, organism-based; set-up: dose 5 mg/kg, route intravenous; conditions: in vivo
[13] = Volume of distribution at steady state in Sprague-Dawley rat at 5 mg/kg, iv; assay type: ADME, organism-based; set-up: dose 5 mg/kg, route intravenous; conditions: in vivo, read-out: Vdss
[14] = Cmax in Sprague-Dawley rat at 25 mg/kg, po; assay type: ADME, organism-based; set-up: dose 25 mg/kg, route oral; conditions: in vivo
[15] = Tmax in Sprague-Dawley rat at 25 mg/kg, po; assay type: ADME, organism-based; set-up: dose 25 mg/kg, route oral; conditions: in vivo
[16] = Half life in Sprague-Dawley rat at 25 mg/kg, po; assay type: ADME, organism-based; set-up: dose 25 mg/kg, route oral; conditions: in vivo
[17] = AUC (0 to t) in Sprague-Dawley rat at 25 mg/kg, po; assay type: ADME, organism-based; set-up: dose 25 mg/kg, route oral; conditions: plasma
[18] = AUC (0 to infinity) in Sprague-Dawley rat at 25 mg/kg, po; assay type: ADME, organism-based; set-up: dose 25 mg/kg, route oral, time infinity; conditions: plasma
[19] = Mean residence time (0 to t) in Sprague-Dawley rat at 25 mg/kg, po; assay type: ADME, organism-based; set-up: dose 25 mg/kg, route oral; conditions: in vivo
[20] = Oral bioavailability in Sprague-Dawley rat at 25 mg/kg; assay type: ADME, organism-based; conditions: in vivo
hERG (KCNH2) [21] = molecular target: T1, hERG (KCNH2); experiment: Inhibition of human ERG at 10 uM
[22] = Solubility of the compound in artificial gastric juice measured every 2 hrs for 12 hrs by HPLC analysis; assay type: ADME; conditions: simulated gi fluid
[23] = Solubility of the compound in artificial intestinal juice measured every 2 hrs for 12 hrs by HPLC analysis; assay type: physicochemical; conditions: simulated gi fluid
[24] = Stability of the compound in artificial gastric juice measured every 2 hrs for 12 hrs by HPLC analysis; assay type: ADME; conditions: simulated gi fluid
[25] = Stability of the compound in artificial intestinal juice measured every 2 hrs for 12 hrs by HPLC analysis; assay type: physicochemical; conditions: simulated gi fluid

T1 sequence (Q12809 whole entry): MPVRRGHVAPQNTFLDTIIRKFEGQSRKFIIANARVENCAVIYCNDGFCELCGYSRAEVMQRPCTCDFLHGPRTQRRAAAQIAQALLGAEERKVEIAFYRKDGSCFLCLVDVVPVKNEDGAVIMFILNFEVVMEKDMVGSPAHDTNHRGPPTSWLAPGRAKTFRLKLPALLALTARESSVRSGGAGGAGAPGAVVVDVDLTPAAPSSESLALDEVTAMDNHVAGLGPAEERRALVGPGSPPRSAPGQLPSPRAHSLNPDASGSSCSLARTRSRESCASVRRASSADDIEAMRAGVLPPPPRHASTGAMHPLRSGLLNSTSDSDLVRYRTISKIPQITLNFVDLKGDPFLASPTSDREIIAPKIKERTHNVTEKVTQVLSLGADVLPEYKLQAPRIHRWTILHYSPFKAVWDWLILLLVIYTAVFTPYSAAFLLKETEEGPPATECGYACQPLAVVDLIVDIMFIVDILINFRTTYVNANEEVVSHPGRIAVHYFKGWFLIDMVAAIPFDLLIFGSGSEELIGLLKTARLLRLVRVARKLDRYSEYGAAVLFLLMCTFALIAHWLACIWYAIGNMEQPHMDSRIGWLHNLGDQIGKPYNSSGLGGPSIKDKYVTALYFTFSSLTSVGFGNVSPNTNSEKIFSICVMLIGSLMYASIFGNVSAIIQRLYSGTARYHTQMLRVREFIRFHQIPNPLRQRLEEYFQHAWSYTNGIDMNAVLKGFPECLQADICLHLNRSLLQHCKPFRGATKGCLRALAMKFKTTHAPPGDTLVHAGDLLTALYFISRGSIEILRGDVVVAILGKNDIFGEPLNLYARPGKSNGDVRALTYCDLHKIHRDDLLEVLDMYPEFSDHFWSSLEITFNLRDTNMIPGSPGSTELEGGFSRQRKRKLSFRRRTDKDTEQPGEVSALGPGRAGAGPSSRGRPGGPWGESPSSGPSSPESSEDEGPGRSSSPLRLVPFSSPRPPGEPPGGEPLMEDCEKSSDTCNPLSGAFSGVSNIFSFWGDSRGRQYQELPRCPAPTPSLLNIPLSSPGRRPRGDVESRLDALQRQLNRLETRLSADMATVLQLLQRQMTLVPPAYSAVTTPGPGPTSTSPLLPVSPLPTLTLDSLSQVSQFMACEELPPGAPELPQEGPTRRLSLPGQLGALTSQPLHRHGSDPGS

## CCCC[C@H](CN(O)C=O)C(=O)N1CC=C[C@H]1C(=O)Nc1ncc(C)s1
hERG (KCNH2) [1]
  inhibition at 1 µM: 5.7%
Staphylococcus aureus [2]
  MIC: 0.0625 µg/mL (≈ 0.164 µM)
Staphylococcus aureus [3]
  MIC: 0.25 µg/mL (≈ 0.657 µM)
Staphylococcus aureus [4]
  MIC: 0.125 µg/mL (≈ 0.329 µM)
[5]
  MIC: 0.25 µg/mL (≈ 0.657 µM)
Escherichia coli [6]
  MIC: 32 µg/mL (≈ 84.1 µM)
Escherichia coli [7]
  MIC: 16 µg/mL (≈ 42.1 µM)
[8]
  half-life: 4.08 h
[9]
  MRT last: 0.952 h
[10]
  AUC(0-t): 4920 ng·h/mL
[11]
  AUC(0-inf): 4930 ng·h/mL
[12]
  clearance: 17 mL/min/kg
[13]
  Vd: 1.01 L/kg
[14]
  Cmax: 12400 ng/mL
[15]
  Tmax: 0.625 h
[16]
  half-life: 2.56 h
[17]
  AUC(0-t): 21800 ng·h/mL
[18]
  AUC(0-inf): 21900 ng·h/mL
[19]
  MRT last: 2.45 h
[20]
  bioavailability: 88.7%
hERG (KCNH2) [21]
  inhibition at 10 µM: 5.5%
[22]
  solubility: soluble
[23]
  solubility: soluble
[24]
  Stability: Stable
[25]
  Stability: Stable

## CCCC[C@H](CN(O)C=O)C(=O)N1CC=C[C@H]1C(=O)Nc1ccc(F)cn1
Staphylococcus aureus [2]
  MIC: 0.5 µg/mL (≈ 1.32 µM)
Staphylococcus aureus [3]
  MIC: 1 µg/mL (≈ 2.64 µM)
Staphylococcus aureus [4]
  MIC: 0.25 µg/mL (≈ 0.661 µM)
[5]
  MIC: 0.5 µg/mL (≈ 1.32 µM)
Escherichia coli [6]
  MIC: > 64 µg/mL
Escherichia coli [7]
  MIC: 64 µg/mL (≈ 169 µM)
[22]
  solubility: soluble
[23]
  solubility: soluble
[24]
  Stability: Stable
[25]
  Stability: Stable
